Molecules are shown by their SMILES.

This experiment is filed under the species Homo sapiens. Put plainly: The inhibitory concentration for the inhibition of ADP-Triggered Blood Platelet Aggregation. It counts as functional. The gist of the method:
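Human citrated PRP from unmedicated healthy donors (200g, 10 min, rt spin); PPP from 1000g, 20 min. Serial dilutions in phosphate buffer pH 7.4 preincubated with PRP 30 min at rt, then ADP added. Aggregation followed 10 min at 37 °C, absorbance 595 nm every 30 s with shaking; buffer and PPP-only controls; AMP as positive control.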
The molecule `Nc1ncnc2c1ncn2[C@@H]1O[C@H](COP(=S)(S)OCP(=O)(O)COP(=S)(S)OC[C@H]2O[C@@H](n3cnc4c(N)ncnc43)[C@H](O)[C@@H]2O)[C@@H](O)[C@H]1O` (stereo partly specified) returned an IC50 of 10 µM.
`Nc1ncnc2c1ncn2[C@@H]1O[C@H](COP(O)(=S)OC(C(=O)O)C(OP(O)(=S)OC[C@H]2O[C@@H](n3cnc4c(N)ncnc43)[C@H](O)[C@@H]2O)C(=O)O)[C@@H](O)[C@H]1O` (stereo partly specified) registered an IC50 of 75 µM.
With `Nc1ncnc2c1ncn2[C@@H]1O[C@H](COP(=O)(O)OCP(=O)(O)COP(=O)(O)OC[C@H]2O[C@@H](n3cnc4c(N)ncnc43)[C@H](O)[C@@H]2O)[C@@H](O)[C@H]1O` the figure was 80 µM.
The value for `Nc1ncnc2c1ncn2[C@@H]1O[C@H](COP(O)(=S)OCP(=O)(O)COP(O)(=S)OC[C@H]2O[C@@H](n3cnc4c(N)ncnc43)[C@H](O)[C@@H]2O)[C@@H](O)[C@H]1O` (stereo partly specified) was 40 µM.
With `Nc1ncnc2c1ncn2[C@@H]1O[C@H](COP(O)(=S)OCC(OP(O)(O)=S)OP(O)(=S)OC[C@H]2O[C@@H](n3cnc4c(N)ncnc43)[C@H](O)[C@@H]2O)[C@@H](O)[C@H]1O` (stereo partly specified) the figure was greater than 160 µM.
Molecule `Nc1ncnc2c1ncn2[C@@H]1O[C@H](COP(O)(=S)OCP(=O)(O)COP(O)(O)=S)[C@@H](O)[C@H]1O` (stereo partly specified) registered an IC50 of 13 µM.
